This passage reports inhibition and IC50 results from ChEMBL document CHEMBL1955799, “Cyclic dipeptides exhibit potency for scavenging radicals” (Bioorg Med Chem, 2012).

A word on the inhibition: it is the relative decrease from the control value, in per cent. The term IC50 denotes the concentration needed to halve the response being measured.

Assay type in all cases: functional
The nature of test [1]: Antioxidant activity assessed as hydroxyl radical scavenging activity at 2.5 mM by electron spin resonance method. The essentials: (§1)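 ESR spectrometry of radical signal, same settings for hydroxyl and superoxide radicals: magnetic field 335.7 ± 5 mT, power 4 mW at 9.414 GHz, modulation 100 kHz 1 × 0.079 mT, response 0.1 s, amplitude 160, sweep time 2 min, 25 °C. Activity is expressed as % inhibition of the radical signal.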

Test [2] in a line: Antioxidant activity assessed as hydroxyl radical scavenging activity by electron spin resonance method. The essentials:
as §1

A short description of test [3]: Antioxidant activity assessed as superoxide radical scavenging activity at 2.5 mM by electron spin resonance method. The gist of the method: as §1
Test [4] is described as follows: Antioxidant activity assessed as superoxide radical scavenging activity by electron spin resonance method. The gist of the method: as §1

As for `CSCC[C@@H]1NC(=O)[C@H](CC(C)C)NC1=O`, the inhibition was 79% in test [1] and 0% in test [3]. The IC50 in test [2] is 800 µM.

As for `CC(C)C[C@@H]1NC(=O)[C@H](CS)NC1=O`, the figures for the inhibition in test [1] and in test [3] were 88.9% and 83.3%, respectively. For the same compound, the figures for the IC50 in test [2] and in test [4] were 100 µM and 880 µM, respectively.

`CC(C)C[C@@H]1NC(=O)[C@H](Cc2ccccc2)NC1=O`: the inhibition in test [1] is 23.5%; in test [3], 0%.

In the case of `CC(C)C[C@@H]1NC(=O)[C@H]([C@@H](C)O)NC1=O`, the inhibition in test [1] and in test [3] was 0% throughout.

Take `CC(C)C[C@@H]1NC(=O)[C@H](C)NC1=O`: the inhibition in test [3] came to 0%.

As to `CC(C)C[C@@H]1NC(=O)[C@@H]2CCCN2C1=O`, the inhibition was determined as 86.2% in test [1] and 0% in test [3]. The concentration for half-maximal inhibition (IC50) in test [2] came to 1100 µM.

Take VITAMIN E: the inhibition in test [1] is 37.7%; in test [3], 32.3%.

Regarding `CC(C)C[C@@H]1NC(=O)[C@H](Cc2cnc[nH]2)NC1=O`, the inhibition in test [1] stood at 83.9%; in test [3], 0%. Moreover, the IC50 in test [2] stood at 850 µM.

Turning to `CC(C)C[C@@H]1NC(=O)[C@H](Cc2c[nH]c3ccccc23)NC1=O`, the results for the inhibition in test [1] and in test [3] were 66% and 0%, respectively. Besides, the IC50 in test [2] is 1800 µM.

Consider `CC(C)C[C@@H]1NC(=O)[C@H](CCC(=O)O)NC1=O`, for which the inhibition in test [1] was determined as 97.8%; in test [3], 0%. Further, in test [2], the IC50 turned out to be 80 µM.

In the case of `CC(C)C[C@@H]1NC(=O)[C@H](C(C)C)NC1=O`, the inhibition in test [1] was 12.3%; in test [3] it was 0%.

In the case of `CC(C)C[C@@H]1NC(=O)[C@H](CO)NC1=O`, the inhibition was 95.2% in test [1] and 0% in test [3]. Besides, the IC50 in test [2] is 1000 µM.

In the case of `CC(C)C[C@@H]1NC(=O)[C@H](CC(C)C)NC1=O`, the results for the inhibition in test [1] and in test [3] were 26% and 0%, respectively.

Turning to `CC(C)C[C@@H]1NC(=O)[C@H](CC(=O)O)NC1=O`, the inhibition worked out at 95% in test [1] and 0% in test [3]. Also, the IC50 in test [2] worked out at 4 µM.

In the case of `CC(C)C[C@@H]1NC(=O)CNC1=O`, the inhibition in test [1] and in test [3] was 0% throughout.

As for `CC(C)C[C@@H]1NC(=O)[C@H](CCCCN)NC1=O`, the inhibition in test [1] came out at 96%; in test [3], 0%. The IC50 in test [2] came out at 160 µM.

In the case of `CC(C)C[C@@H]1NC(=O)[C@H](CCC(N)=O)NC1=O`, the figures for the inhibition in test [1] and in test [3] were 19% and 0%, respectively.

For the compound `CC(C)C[C@@H]1NC(=O)[C@H](CC(N)=O)NC1=O`, the inhibition turned out to be 96% in test [1] and 0% in test [3]. In addition, the IC50 in test [2] came to 170 µM.
